According to ChEMBL document CHEMBL1759937, “Pyridinesulfonylureas and pyridinesulfonamides as selective bombesin receptor subtype-3 (BRS-3) agonists” (Bioorg Med Chem Lett, 2011):

Key:
[1] = molecular target: T1, Bombesin receptor subtype-3 (Homo sapiens, UniProt P32247)
T1 sequence (P32247 whole entry): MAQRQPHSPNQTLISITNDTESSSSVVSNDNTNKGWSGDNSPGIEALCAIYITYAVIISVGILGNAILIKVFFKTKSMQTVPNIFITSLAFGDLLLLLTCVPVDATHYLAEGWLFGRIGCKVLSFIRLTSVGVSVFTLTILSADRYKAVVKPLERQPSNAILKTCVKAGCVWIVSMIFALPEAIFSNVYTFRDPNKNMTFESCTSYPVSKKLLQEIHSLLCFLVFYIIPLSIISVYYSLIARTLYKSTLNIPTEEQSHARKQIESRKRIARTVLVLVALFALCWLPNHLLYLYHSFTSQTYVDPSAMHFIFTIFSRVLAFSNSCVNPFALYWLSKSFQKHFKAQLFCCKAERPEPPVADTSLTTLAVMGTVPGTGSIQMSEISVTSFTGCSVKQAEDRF

[2] = molecular target: T1, Bombesin receptor subtype-3; assay: Agonist activity at human BRS3 expressed in HEK293AEQ cells using 10 uM dy-peptide by bioluminescence assay
[3] = molecular target: T1, Bombesin receptor subtype-3; assay: Agonist activity at human BRS3 by functional assay
[4] = molecular target: T2, Bombesin receptor subtype-3 (Mus musculus, UniProt O54798); assay: Agonist activity at mouse BRS3 by functional assay
T2 sequence (O54798 whole entry): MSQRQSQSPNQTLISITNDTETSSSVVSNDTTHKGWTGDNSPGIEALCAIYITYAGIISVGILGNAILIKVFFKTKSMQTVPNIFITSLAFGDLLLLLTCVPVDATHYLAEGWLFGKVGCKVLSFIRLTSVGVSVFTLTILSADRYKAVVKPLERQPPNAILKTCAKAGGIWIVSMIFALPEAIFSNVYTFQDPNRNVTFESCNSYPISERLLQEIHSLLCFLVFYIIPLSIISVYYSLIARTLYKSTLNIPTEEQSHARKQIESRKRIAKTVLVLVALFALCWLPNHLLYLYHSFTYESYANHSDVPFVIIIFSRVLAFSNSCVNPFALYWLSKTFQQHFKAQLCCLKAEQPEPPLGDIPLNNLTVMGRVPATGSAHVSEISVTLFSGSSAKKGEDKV
Procedure, shortened: (§1)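 HEK293AEQ cells expressing mouse BRS-3; bioluminescence read against log molar compound concentration. EC50 taken as the inflection point of the sigmoidal curve and normalized to the EC50 of an internal standard. Values under 2 µM with standard errors are means of at least three experiments; duplicate data are reported individually.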

[5] = molecular target: T1, Bombesin receptor subtype-3; assay: Binding affinity to human BRS3
[6] = molecular target: T3, Bombesin receptor subtype-3 (Mus musculus) (UniProt O54798); assay: Agonist activity at mouse BRS3 by functional assay relative to control
T3 sequence (whole entry): T2 sequence (O54798 whole entry)
Procedure, shortened: as §1

[7] = molecular target: Gastrin-releasing peptide receptor (Homo sapiens) (UniProt P30550)
[8] = molecular target: Neuromedin-B receptor (Homo sapiens) (UniProt P28336)
[9] = Mean residence time in Sprague-Dawley rat at 1 mg/kg, iv or 4 mg/kg, po; assay type: ADME, organism-based; details: in vivo
Procedure, shortened: (§2)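 Male Sprague–Dawley rats. Blood collected at various time points into lithium heparin tubes and centrifuged; plasma stored at -70 °C until analysis. Plasma extracted by protein precipitation and quantified by LC/MS/MS.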

[10] = Volume of distribution at steady state in Sprague-Dawley rat at 1 mg/kg, iv or 4 mg/kg, po; assay type: ADME, organism-based; details: in vivo, read-out: Vdss
Procedure, shortened: as §2

[11] = Half life in Sprague-Dawley rat at 1 mg/kg, iv or 4 mg/kg, po; assay type: ADME, organism-based; details: in vivo
Procedure, shortened: as §2

[12] = Cmax in Sprague-Dawley rat at 1 mg/kg, iv or 4 mg/kg, po by LC/MS/MS; assay type: ADME, organism-based; details: in vivo
Procedure, shortened: as §2

[13] = Bioavailability in Sprague-Dawley rat at 1 mg/kg, iv or 4 mg/kg, po; assay type: ADME, organism-based; details: in vivo
Procedure, shortened: as §2

[14] = Plasma clearance in Sprague-Dawley rat at 1 mg/kg, iv or 4 mg/kg, po; assay type: ADME, organism-based
Procedure, shortened: as §2

Chain of Gastrin-releasing peptide receptor (Homo sapiens) (P30550 whole entry, looked up): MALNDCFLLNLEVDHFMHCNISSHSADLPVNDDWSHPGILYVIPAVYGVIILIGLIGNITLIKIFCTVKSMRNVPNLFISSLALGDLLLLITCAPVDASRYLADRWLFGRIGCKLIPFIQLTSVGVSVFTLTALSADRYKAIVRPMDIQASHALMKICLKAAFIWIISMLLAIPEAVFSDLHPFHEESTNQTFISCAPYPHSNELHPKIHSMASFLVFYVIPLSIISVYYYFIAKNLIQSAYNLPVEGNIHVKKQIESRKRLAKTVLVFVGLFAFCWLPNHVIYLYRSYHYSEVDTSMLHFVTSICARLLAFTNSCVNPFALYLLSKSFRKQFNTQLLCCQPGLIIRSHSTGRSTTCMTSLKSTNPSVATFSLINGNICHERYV
Chain of Neuromedin-B receptor (Homo sapiens) (P28336 whole entry, looked up): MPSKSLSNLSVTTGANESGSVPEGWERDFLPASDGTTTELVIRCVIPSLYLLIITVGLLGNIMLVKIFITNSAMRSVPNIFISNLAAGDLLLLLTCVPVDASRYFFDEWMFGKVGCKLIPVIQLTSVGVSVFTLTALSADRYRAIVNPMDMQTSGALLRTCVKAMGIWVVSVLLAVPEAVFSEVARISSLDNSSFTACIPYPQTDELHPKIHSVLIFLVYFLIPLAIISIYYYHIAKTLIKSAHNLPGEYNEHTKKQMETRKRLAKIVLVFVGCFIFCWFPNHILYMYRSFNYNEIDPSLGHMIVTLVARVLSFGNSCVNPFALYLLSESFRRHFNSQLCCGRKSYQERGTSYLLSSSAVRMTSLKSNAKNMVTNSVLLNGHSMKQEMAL

EC50 [3] [nM] | EC50 [4] [nM] | IC50 [5] [nM] | Activity [6] [%] | Compound | also measured
 |  |  |  | CC(C)NC(=O)NS(=O)(=O)c1cnccc1NC1CC2CCC1C2 (centres undefined) | IC50 [1]: 600 nM; EC50 [2]: 220 nM
55 | 21 | 68 |  | CC(C)(C)NC(=O)NS(=O)(=O)c1cnccc1N[C@@H]1C[C@H]2CC[C@@H]1C2 [listing 1 of 2 here] | 
720 | 110 | 630 | 93 | CC(C)(C)NC(=O)NS(=O)(=O)c1cnccc1N[C@H]1C[C@@H]2CC[C@H]1C2 | 
450 | 260 | 400 | 90 | CC(C)(C)NC(=O)NS(=O)(=O)c1cnccc1NC1CCCCC1 | 
1700 | 90 | 660 | 88 | CC(C)(C)NC(=O)NS(=O)(=O)c1cnccc1N[C@@H]1C[C@H]2CC[C@]1(C)C2(C)C | 
450 | 33 | 300 | 82 | CC(C)(C)NC(=O)NS(=O)(=O)c1cnccc1N[C@H]1C[C@H]2CC[C@]1(C)C2(C)C | 
7500 | 6900 | > 10000 | 20 | CC(C)(C)NC(=O)NS(=O)(=O)c1cnccc1NCc1ccccc1 | 
8100 | 4300 | 3000 | 43 | CC(C)(C)NC(=O)NS(=O)(=O)c1cnccc1NC(C)(C)c1ccccc1 | 
1600 | 320 | 880 | 77 | CC(C)(C)NC(=O)NS(=O)(=O)c1cnccc1O[C@@H]1C[C@@H]2CC[C@H]1C2 | 
 |  |  |  | CC(C)(C)NC(=O)NS(=O)(=O)c1cnccc1NC1CC2CCC1C2 (centres undefined) | EC50 [7]: > 10000 nM; EC50 [8]: > 10000 nM
 |  |  | 100 | CC(C)(C)NC(=O)NS(=O)(=O)c1cnccc1N[C@@H]1C[C@H]2CC[C@@H]1C2 [listing 2 of 2 here] | 
220 | 39 | 310 | 55 | O=C(NC12CC3CC(CC(C3)C1)C2)NS(=O)(=O)c1cnccc1N[C@@H]1C[C@H]2CC[C@@H]1C2 (mixture of isomers) | 
440 | 86 | 510 | 88 | CC(C)NC(=O)NS(=O)(=O)c1cnccc1N[C@@H]1C[C@H]2CC[C@@H]1C2 (racemic) | 
940 | 98 | 820 | 86 | CC(C)NC(=O)NS(=O)(=O)c1cnccc1N[C@H]1C[C@H]2CC[C@@H]1C2 (racemic) | 
81 | 28 | 100 |  | CC(C)(C)NC(=O)NS(=O)(=O)c1cnccc1N[C@@H]1C[C@H]2CC[C@@H]1C2 (racemic) [listing 1 of 2 here] | 
160 | 49 | 230 | 91 | CC(C)(C)NC(=O)NS(=O)(=O)c1cnccc1N[C@H]1C[C@H]2CC[C@@H]1C2 (racemic) | 
51 | 13 | 75 | 108 | CCC(C)(C)NC(=O)NS(=O)(=O)c1cnccc1N[C@@H]1C[C@H]2CC[C@@H]1C2 (racemic) | 
350 | 100 | 530 | 102 | CC(C)(C)CC(C)(C)NC(=O)NS(=O)(=O)c1cnccc1N[C@@H]1C[C@H]2CC[C@@H]1C2 (racemic) | 
6800 | 1300 | 3800 | 63 | CC(C)(C)NC(=O)NS(=O)(=O)c1cnccc1NC1CCc2ccccc21 (racemic) | 
1200 | 320 | 990 | 92 | CC(C)(C)NC(=O)NS(=O)(=O)c1cnccc1O[C@@H]1C[C@H]2CC[C@@H]1C2 (racemic) | 

EC50 [3] [nM] | EC50 [4] [nM] | IC50 [5] [nM] | Activity [6] [%] | Compound | also measured
6400 | 340 | 6200 | 91 | CC(C)(C)NC(=O)NS(=O)(=O)c1ccccc1N[C@@H]1C[C@H]2CC[C@@H]1C2 (racemic) | 
8300 | 4900 | > 10000 | 61 | CC(C)(C)CC(=O)NS(=O)(=O)c1cnccc1N[C@@H]1C[C@H]2CC[C@@H]1C2 (racemic) | 
8200 | 590 | > 10000 | 89 | CC(C)(C)OC(=O)NS(=O)(=O)c1cnccc1N[C@@H]1C[C@H]2CC[C@@H]1C2 (racemic) | 
640 | 180 | 650 | 96 | CN(C(=O)NS(=O)(=O)c1cnccc1N[C@@H]1C[C@H]2CC[C@@H]1C2)C(C)(C)C (racemic) | 
> 10000 | 7000 | 9700 | 13 | CC(C)(C)NC(=N)NS(=O)(=O)c1cnccc1N[C@@H]1C[C@H]2CC[C@@H]1C2 (racemic) | 
8300 | 6500 | 6700 | 49 | CN(C(=O)NC(C)(C)C)S(=O)(=O)c1cnccc1N[C@@H]1C[C@H]2CC[C@@H]1C2 (racemic) | 
2600 | 160 | 520 | 102 | CC(C)(C)c1cccc(NS(=O)(=O)c2cnccc2N[C@@H]2C[C@H]3CC[C@@H]2C3)c1 (racemic) | 
2100 | 200 | 2500 | 81 | CC(C)(C)c1csc(NS(=O)(=O)c2cnccc2N[C@@H]2C[C@H]3CC[C@@H]2C3)n1 (racemic) | 
4000 | 270 | 250 | 113 | CC(C)(C)c1cc(NS(=O)(=O)c2cnccc2N[C@@H]2C[C@H]3CC[C@@H]2C3)[nH]n1 (racemic) | 
4000 | 410 | 770 | 72 | CC(C)c1n[nH]c(NS(=O)(=O)c2cnccc2N[C@@H]2C[C@H]3CC[C@@H]2C3)n1 (racemic) | 
1200 | 170 | 290 |  | O=S(=O)(Nc1nnc(C2CCC2)[nH]1)c1cnccc1N[C@@H]1C[C@H]2CC[C@@H]1C2 (racemic) | 
 |  |  |  | CC(C)(C)NC(=O)NS(=O)(=O)c1cnccc1NC1CC2CCC1C2 (racemic) | MRT [9]: 39.6 min; Vd [10]: 0.57 L/kg; half-life [11]: 288 min; Cmax [12]: 7 µM; bioavailability [13]: 100%; clearance [14]: 14 mL/min/kg
 |  |  |  | CCC(C)(C)NC(=O)NS(=O)(=O)c1cnccc1NC1CC2CCC1C2 (racemic) | MRT [9]: 11.4 min; Vd [10]: 0.3 L/kg; half-life [11]: 15 min; Cmax [12]: 2 µM; bioavailability [13]: 41%; clearance [14]: 26 mL/min/kg
 |  |  | 101 | CC(C)(C)NC(=O)NS(=O)(=O)c1cnccc1N[C@@H]1C[C@H]2CC[C@@H]1C2 (racemic) [listing 2 of 2 here] | 
 |  |  | 84 | O=S(=O)(Nc1nc(C2CCC2)n[nH]1)c1cnccc1N[C@@H]1C[C@H]2CC[C@@H]1C2 (racemic) | 
1700 | 190 | 310 |  | O=S(=O)(Nc1nc(C2CCC2)n[nH]1)c1cnccc1NC1CC2CCC1C2 (single isomer, unassigned) [listing 1 of 2 here] | 
 |  |  | 88 | O=S(=O)(Nc1nc(C2CCC2)n[nH]1)c1cnccc1NC1CC2CCC1C2 (single isomer, unassigned) [listing 2 of 2 here] | 
380 | 51 | 68 |  | O=S(=O)(Nc1nc(C2CCC2)n[nH]1)c1cnccc1NC1CC2CCC1C2 (single isomer, unassigned; faster eluting) [listing 1 of 2 here] | 
 |  |  | 87 | O=S(=O)(Nc1nc(C2CCC2)n[nH]1)c1cnccc1NC1CC2CCC1C2 (single isomer, unassigned; faster eluting) [listing 2 of 2 here] | 

Compound | EC50 [3] [nM] | EC50 [4] [nM] | IC50 [5] [nM] | Activity [6] [%] | also measured
CC(C)(C)NC(=O)NS(=O)(=O)c1cnccc1N[C@H]1CN2CCC1CC2 | > 10000 | > 10000 | > 10000 | 0 | 
CC(C)(C)NC(=O)NS(=O)(=O)c1cnccc1NN1CCCC1 | > 10000 | > 10000 | > 10000 | 5 | 
